Results from paper PMC6996349 (Hepatology Communications, 2019).

How the values were obtained:
[1] = system: NASH patients; settings: 1.8 or 2.7 g/day, 1 year; cited from earlier work
[2] = system: subjects with elevated triglycerides; settings: 4 g/day oral; cited from earlier work
[3] = system: APOE*3Leiden.CETP mice; format: in vivo
How it was run: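 High-fat/cholesterol-fed male APOE*3Leiden.CETP mice aged 8-15 weeks, n = 12/group, given corn-oil vehicle or test compound at 112 mg/kg/d by daily oral gavage for 20 weeks. Liver cross sections were stained with H&E or sirius red and scored with an adapted human NASH grading system. Hepatic lipids were determined biochemically. Body weight was monitored regularly. Mean ± SEM; nonparametric group comparisons.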

[4] = system: APOE*3Leiden.CETP mice; assay: Hepatic lipotoxic lipid species; format: in vivo; settings: 20 weeks, versus control
How it was run: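 Male APOE*3Leiden.CETP mice aged 8-15 weeks on a high-fat diet (24% wt/wt lard, 1% wt/wt cholesterol), n = 12/group. Mice received daily corn-oil vehicle gavage or test compound at 112 mg/kg/d by oral gavage for 20 weeks, starting with the diet. Harvested livers underwent lipidomics and reduced/oxidized glutathione assays. Mean ± SEM; Kruskal-Wallis then Mann-Whitney U.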

[5] = system: ob/ob mice; assay: Glucose metabolism and insulin resistance in ob/ob mice; format: in vivo; settings: for Glucose metabolism, effect: fenofibrate 100, pioglitazone 30 mg/kg/d in diet
How it was run: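 Male ob/ob mice aged 6-8 weeks, n = 10/group, either untreated or given test compound at 135 mg/kg/d in the diet for 5 weeks. Reference-agent groups were also dosed in the diet. Blood glucose, insulin, HbA1c and HOMA-IR were measured after 4 weeks on tail-vein EDTA blood taken after a 4-h fast. Body weight was recorded between 8 and 9 am. Mean ± SEM; Kruskal-Wallis then Mann-Whitney U.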

[6] = system: NASH patients; settings: PIVENS study; cited from earlier work
[7] = 20 weeks, icosabutate 112 mg/kg/d, rosiglitazone 13 mg/kg/d

CC/C=C\C/C=C\C/C=C\C/C=C\C/C=C\CCCC(=O)OCC [EPA ethyl ester, eicosapentaenoic acid (EPA) ethyl ester]
Effect on liver histology [1]: no effect | Major adverse cardiovascular events, effect [2]: markedly reduce

CN(CCOc1ccc(CC2SC(=O)NC2=O)cc1)c1ccccn1 (stereo not shown) [rosiglitazone]
Fibrosis, effect ([3]; 20 weeks): no change | Number of inflammatory cell aggregates, change versus control ([3]; 20 weeks): −67% | Serum amyloid A, change versus control ([3]; 20 weeks): −46% | Hepatic cholesterol ester, effect ([3]; 20 weeks, biochemical analysis of intrahepatic lipids): significant reduction | Hepatocellular hypertrophy, change versus control [3, 7]: did not significantly affect | Microvesicular steatosis, change versus control [3, 7]: did not significantly affect | Serum amyloid A ([3]; after 20 weeks of treatment, control 29.8 ± 5.0, mean ± SEM): 16.1 ± 3.3 | Plasma monocyte chemoattractant protein 1 ([3]; after 20 weeks of treatment, control 111.5 ± 17.1, mean ± SEM): 65.1 ± 5.1 | Body weight, change versus control ([3]; week 16 and 20, data not shown): did not significantly increase | Hepatic GSH:GSSG ratio, effect [4]: had no effect | Hepatic GSSG, effect [4]: had no effect | Hepatic concentration of FFAs, effect [4]: had no effect | Hepatic concentration of HETEs (11[R]‐, 12‐, 15[S] isomers), effect [4]: significant increase | Hepatic concentration of arachidonic acid, effect [4]: had no effect | Hepatic concentration of bile acids, effect [4]: had no effect | Hepatic concentration of ceramides, effect [4]: had no effect | Hepatic concentration of diacylglycerols (DAGs), effect [4]: had no effect

CC(C)OC(=O)C(C)(C)Oc1ccc(C(=O)c2ccc(Cl)cc2)cc1 [fenofibrate]
Plasma adiponectin, increase versus control ([5]; after 4 weeks of treatment): neither fenofibrate nor icosabutate affected | Plasma insulin, change versus control ([5]; after 4 weeks of treatment): less pronounced | Reduction of blood glucose AUC (0‐120 minutes) in oral glucose tolerance test ([5]; after 5 weeks of treatment, 2 g/kg glucose, 4-hour fasted): less potent effect | Glucose metabolism, effect [5]: also improved glucose metabolism

CCc1ccc(CCOc2ccc(CC3SC(=O)NC3=O)cc2)nc1 (stereo not shown) [pioglitazone]
Fibrosis, effect [6]: without change | Lobular inflammation, effect [6]: improvements | Plasma adiponectin, increase versus control ([5]; after 4 weeks of treatment): 4.5 fold | HOMA‐IR, change versus control ([5]; after 4 weeks of treatment, icosabutate 135, pioglitazone 30 mg/kg/d): −97% | Glucose metabolism, effect [5]: also improved glucose metabolism
